Most compounds without a hit are left out; they make up all but 5.8% or so of the library.
14-3-3 Bad PPI = disrupts binding of bovine 14-3-3 zeta to phospho-Bad peptide; inhibition, % at 21.7 µM; P63103; 220,000 compounds, 0.71% hits; TR-FRET 14-3-3zeta/Dy647-pBad peptide displacement, 1 h;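 active = inhibition above about 70%, limit read from the data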
WT yeast gro inh = growth inhibition of WT yeast, mitochondrial fusion screen; mitochondrial fusion phenotypic screen, WT strain; inhibition, % at 10 µM; 190,000 compounds, 2.1% hits; in the data active = inhibition above about 58%; tested in S. cerevisiae
ROMK primary = human ROMK K+ channel modulation, primary screen; P48048; Tet-inducible ROMK, thallium flux fluorescence; actives lie on both sides; B-score at 10 µM; 130,000 compounds, 2% hits;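 active = signal ratio slope over the read window, or its plate-corrected B-score, at least 3 SD from the plate mean, either direction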;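 also: B-score of the F/F0 ratio slope over 7 to 12 s after thallium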
Target sequence (P48048 whole entry, looked up): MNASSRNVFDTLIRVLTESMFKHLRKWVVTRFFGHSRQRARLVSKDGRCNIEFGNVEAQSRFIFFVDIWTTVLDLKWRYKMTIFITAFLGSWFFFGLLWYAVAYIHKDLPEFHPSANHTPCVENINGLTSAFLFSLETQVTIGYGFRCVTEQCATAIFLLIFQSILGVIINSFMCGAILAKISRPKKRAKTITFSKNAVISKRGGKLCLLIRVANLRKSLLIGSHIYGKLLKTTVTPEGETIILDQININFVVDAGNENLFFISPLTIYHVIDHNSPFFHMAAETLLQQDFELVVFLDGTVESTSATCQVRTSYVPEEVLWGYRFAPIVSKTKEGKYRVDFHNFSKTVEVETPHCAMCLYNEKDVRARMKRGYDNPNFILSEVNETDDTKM
RBBP9 inh = blocks human serine hydrolase RBBP9 | 220,000 compounds, 0.2% hits | O75884 | inhibition, % at 7.94 µM | AID 1515 | recombinant RBBP9, FP-Rh probe fluorescence polarization;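 active = inhibition above the campaign mean of all tested compounds plus 3 SD, cut at about 14% in these data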
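Test system: recombinant human RBBP9. Quantity: 2.5 µM RBBP9 dispensing solution, before mixing. Detection: FP readout at 525/598 nm. Reagent: Serine-hydrolase probe FP-Rh, 375 nM pre-mixing. Measure: % inhibition. Control set: DMSO-treated enzyme wells and wells lacking RBBP9. Buffer or medium: Tris-NaCl-Pluronic buffer, pH 8.0. Times: preincubation 30 min plus labeling 45 min at 25 °C.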
NCF1 inh = blocks human p47phox regulatory protein of NADPH oxidases; p47phox/p22phox peptide binding, fluorescence polarization, 2 h; 220,000 compounds, 0.53% hits; inhibition, % at 24.7 µM; P14598;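 active = inhibition above about 30%, limit read from the data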
Cl transport mod = modulates chloride dependent transport by human KCC2. KCC2 cells, thallium flux FluoZin-2 fluorescence. 190,000 compounds, 2.2% hits. B-score of Tl+ flux slope (higher = more flux/activation; lower = inhibition) at 10 µM;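 active = thallium flux slope and its plate-corrected score both differing from the plate sample mean at a set confidence after two filtering rounds, in either direction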;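 also: slope of fluorescence scaled to starting intensity during 10 to 20 s after thallium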
Each line names hits and unclear results; the compound was inactive in the other large screens; [ ] = remark or other dose.

C/C(=N\NC(N)=O)c1cccc(Cl)c1	14-3-3 Bad PPI 75[fluorescence artefact?] (no result: ROMK primary)
CCOc1cc(CNC(C)(C)CO)cc(Br)c1OCc1ccc(Cl)cc1Cl	WT yeast gro inh 88 (no result: ROMK primary)
Cc1ccc(-c2cc3c(N=O)c4ccccc4c-3n[nH]2)cc1	WT yeast gro inh 64 (no result: Cl transport mod)
CCNC(=S)Nc1scc(-c2ccccc2)c1C(=O)OCC	Cl transport mod 42
CC(C)Cn1c(N)c(C(=O)COC(=O)CC23CC4CC(CC(C4)C2)C3)c(=O)n(C)c1=O	WT yeast gro inh 85
C=CCn1cnc2c(nnn2-c2ccc(C)c(C)c2)c1=O	none
NC(=O)CNC(=O)[C@@H]1CC2(CC(c3ccc(Cl)cc3)=NO2)CN1C(=O)c1ccccc1 (some centres undefined)	none
CCOC(=O)c1c(C)[nH]c(N=Nc2ccccc2C)c1C	WT yeast gro inh 77
O=C(Nc1ccc(Cl)cc1)NC1CCCCC1Cc1ccco1 (centres undefined)	WT yeast gro inh 75 (no result: ROMK primary)
Cc1ccc(-n2cc(CN(C)Cc3ncc[nH]3)c(-c3cccc(C)c3)n2)cc1	WT yeast gro inh 58.7 (no result: Cl transport mod)
N#C/C(=C/c1ccc(N2CCCC2)c([N+](=O)[O-])c1)c1nc2ccccc2[nH]1	none (no result: ROMK primary)
COC(=O)c1cc(OC)nc2ccc(Br)cc12	none (no result: WT yeast gro inh, ROMK primary)
COc1cc(/C=C2\SC(=S)N(NC(=O)c3ccncc3)C2=O)ccc1O	none (no result: WT yeast gro inh)
NC(=O)CCn1c(=O)oc2ccccc21	NCF1 inh 67.9
O=C(O)CC1S/C(=N/N=C/c2ccc([N+](=O)[O-])cc2)N(c2ccc(O)cc2)C1=O (centres undefined)	none
Cn1c(SC2CCCCC2=O)nnc1-c1ccccc1F (centres undefined)	none
COC(=O)C1=C(Nc2cc(Cl)cc(Cl)c2)CSC1	none (no result: WT yeast gro inh)
Cc1cc(C(=O)OCC(=O)NCc2ccccc2Cl)c(C)o1	14-3-3 Bad PPI 72
CCOC(=O)c1cnc2ccc(OCC)cc2c1N1CCN(c2ccccc2OC)CC1	WT yeast gro inh 79
Fc1ccc2nc(Nc3nc4c(F)cc(F)cc4s3)sc2c1	Cl transport mod 17 (no result: ROMK primary)
Nc1nc2ccccc2n1CCOc1ccccc1Cl	ROMK primary -3.9 (no result: Cl transport mod)
CC(=O)c1ccc(NC(=O)/C(=C\c2cccs2)NC(=O)c2ccco2)cc1	14-3-3 Bad PPI 87.8
O=S(=O)(NCCc1csc(-c2ccc(C(F)(F)F)cc2)n1)c1ccc2c(c1)OCCO2	WT yeast gro inh 74 (no result: ROMK primary)
Cc1ccc(Cl)cc1N1CCN(S(=O)(=O)N2CCCCC2)CC1	WT yeast gro inh 73
COc1ccc(C(c2nnnn2Cc2cccs2)N2CCN(c3ccccc3F)CC2)cc1OC (centres undefined)	14-3-3 Bad PPI 82.6
COc1cc(/C=C(\CC(=O)O)c2nc3ccccc3s2)cc(OC)c1O	none
COc1ccc2c(CC(=O)OCC(=O)Nc3sc4c(c3C#N)CCC(C)C4)coc2c1 (centres undefined)	none
Cc1ccccc1C(=O)NNC(=O)CSc1nc(-c2ccccc2)cc(=O)[nH]1	none
COc1ccc(/C=C/c2nc3cc(-c4ccccc4)ccc3o2)cc1O	WT yeast gro inh 67 (no result: ROMK primary)
COc1ccc(OC)c(Nc2nc(=O)c3cccnc3s2)c1	NCF1 inh 60
CCN(CC)CCOC(=O)c1ccc(N/C=C(/C#N)c2nc(-c3ccc(OC)cc3)cs2)cc1	none (no result: WT yeast gro inh)
Cc1csc(NC(=O)CSc2nnc(-c3ccco3)n2C)n1	none (no result: ROMK primary)
CN(C(=O)CSCC(=O)O)C1CCCCC1	none (no result: ROMK primary)
CC(C)CC(C(=O)NC1CCCC1)N(Cc1ccc2c(c1)OCO2)C(=O)c1snc(C(N)=O)c1N (centres undefined)	none
Cc1onc(-c2ccccc2Cl)c1NC(=O)NCc1cccs1	none (no result: WT yeast gro inh, ROMK primary)
COc1cc(NC(=O)c2ccc(Cl)cc2)c(OC)cc1NC(=O)CN1CCOCC1	Cl transport mod -5.2
C/C(=N\Nc1nc2ccccc2[nH]1)c1cc2ccccc2o1	WT yeast gro inh 60 (no result: ROMK primary)
Cc1ccc(OCC(=O)Nc2ccccc2[N+](=O)[O-])c(Br)c1	none
CCn1c2ccccc2c2nc3cc(S(=O)(=O)N4CCOCC4)ccc3nc21	none (no result: ROMK primary)
CCOC(=O)Cc1c(Sc2ccccc2)c2cc(C)ccc2n1C	WT yeast gro inh 68 (no result: ROMK primary)
O=C(Nc1nnc(C2CC2)s1)c1n[nH]c(=O)c2ccccc12	none (no result: WT yeast gro inh, ROMK primary, Cl transport mod)
O=C(NCCCN1CCCC1=O)C1CCCO1 (centres undefined)	none
c1csc(CCNc2ncnc3sc4c(c23)CCC4)c1	Cl transport mod -4.5 (no result: ROMK primary, RBBP9 inh)
CCCCCCNC(=O)CCCCCNS(=O)(=O)c1ccc(Br)cc1	none (no result: ROMK primary)

Bioassay records from PubChem.
